Tests used:
Type in all cases: biochemical
ALDH3A1 [1] = target: T1, ALDH3A1 (Homo sapiens, UniProt P30838); assay: ALDH3A1 dehydrogenase assay; settings: read-out: (Dehydrogenase assay) IC50; ALDH3A1, 1 mM benzaldehyde, […] NADP+, pH 7.5
T1 sequence (P30838 1-453): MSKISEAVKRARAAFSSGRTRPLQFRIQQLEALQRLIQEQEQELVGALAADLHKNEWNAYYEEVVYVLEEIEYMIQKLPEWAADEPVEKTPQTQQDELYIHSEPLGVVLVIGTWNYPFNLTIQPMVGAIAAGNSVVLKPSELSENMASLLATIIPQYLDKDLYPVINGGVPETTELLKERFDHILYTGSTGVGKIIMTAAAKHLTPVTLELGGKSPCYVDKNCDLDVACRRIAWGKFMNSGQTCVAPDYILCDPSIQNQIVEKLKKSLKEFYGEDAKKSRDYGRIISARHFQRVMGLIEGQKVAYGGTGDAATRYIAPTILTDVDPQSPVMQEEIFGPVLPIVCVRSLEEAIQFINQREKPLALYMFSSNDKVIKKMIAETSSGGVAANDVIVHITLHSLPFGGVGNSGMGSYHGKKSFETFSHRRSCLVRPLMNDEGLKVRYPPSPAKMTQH

ALDH2 = target: T2, ALDH2 (Homo sapiens, UniProt P05091); assay: Isoenzyme selectivity: ALDH2 dehydrogenase activity; settings: 10 μM concentration, aldehyde oxidation
T2 sequence (P05091 18-517): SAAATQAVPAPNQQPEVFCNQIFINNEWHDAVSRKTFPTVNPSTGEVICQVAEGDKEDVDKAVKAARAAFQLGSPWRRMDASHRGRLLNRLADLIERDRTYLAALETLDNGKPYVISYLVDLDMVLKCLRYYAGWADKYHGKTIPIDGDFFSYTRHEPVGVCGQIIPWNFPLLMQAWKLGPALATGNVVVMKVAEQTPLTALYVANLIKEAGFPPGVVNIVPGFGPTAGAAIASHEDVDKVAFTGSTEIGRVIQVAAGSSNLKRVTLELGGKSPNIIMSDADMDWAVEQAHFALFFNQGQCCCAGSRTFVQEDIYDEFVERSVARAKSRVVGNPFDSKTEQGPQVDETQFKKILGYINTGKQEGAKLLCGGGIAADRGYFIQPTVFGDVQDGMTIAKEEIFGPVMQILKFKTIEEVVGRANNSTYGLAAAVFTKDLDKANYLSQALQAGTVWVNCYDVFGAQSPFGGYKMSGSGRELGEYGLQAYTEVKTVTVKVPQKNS

ALDH3A1 [2] = target: T1, ALDH3A1; assay: ALDH3A1 esterase assay; settings: read-out: (Esterase assay) IC50; ALDH3A1, 0.8 mM para-nitrophenylacetate, pH 7.5
Procedure, shortened: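 Reactions used nickel-NTA/Q-sepharose-purified recombinant ALDH3A1 at 180 nM in 25 mM sodium HEPES. Inhibitor was preincubated with enzyme for 2 min, and 0.8 mM para-nitrophenylacetate then started the reaction. para-Nitrophenol formation was read spectrophotometrically at 405 nm (ε 18,000 M−1cm−1).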

ALDH1A1 = target: T3, ALDH1A1 (Homo sapiens, UniProt P00352); assay: Isoenzyme selectivity: ALDH1A1 dehydrogenase activity; settings: 10 μM concentration, aldehyde oxidation
T3 sequence (P00352 1-501): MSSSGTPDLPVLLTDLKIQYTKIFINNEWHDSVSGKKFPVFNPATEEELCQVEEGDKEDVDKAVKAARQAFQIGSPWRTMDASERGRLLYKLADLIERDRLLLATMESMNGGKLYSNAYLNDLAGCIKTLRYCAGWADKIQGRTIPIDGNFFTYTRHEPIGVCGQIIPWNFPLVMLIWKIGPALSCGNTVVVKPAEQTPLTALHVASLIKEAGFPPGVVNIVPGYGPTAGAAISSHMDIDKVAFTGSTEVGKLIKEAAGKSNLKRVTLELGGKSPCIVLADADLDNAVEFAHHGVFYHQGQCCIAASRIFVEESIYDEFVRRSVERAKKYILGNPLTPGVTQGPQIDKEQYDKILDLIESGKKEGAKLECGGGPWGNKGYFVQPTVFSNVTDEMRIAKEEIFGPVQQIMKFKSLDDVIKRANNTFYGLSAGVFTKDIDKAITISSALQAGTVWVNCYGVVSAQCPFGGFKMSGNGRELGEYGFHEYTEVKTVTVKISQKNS

| Structure (SMILES) | IC50 (ALDH3A1 [1]) | inhibition of ALDH2 (ALDH2) | IC50 (ALDH3A1 [2]) | inhibition of ALDH1A1 (ALDH1A1) |
| --- | --- | --- | --- | --- |
| CC(=O)Nc1ccc(Nc2ccc(S(C)(=O)=O)cc2[N+](=O)[O-])cc1 [CB29] | 5 µM | less than 10% | 0.5 µM | less than 10% |
| CCSc1nnc2c(n1)OC(C(=O)c1ccc(OC)cc1)Nc1ccccc1-2 (centres unmarked) [CD5] | 1.5 µM |  | 1 µM |  |
| CCOC(=O)CN1C(=O)C(O)(CC(=O)c2ccncc2)c2ccccc21 (centres unmarked) [CD8] | 6.3 µM |  | 2.2 µM |  |
